Screening data from PubChem BioAssay.
Only some compounds are listed: those with a hit (about 2.7% of all), similar ones and a draw of the others.
FGF22 binding: binders of recombinant human FGF22 by thermal shift | Q9HCT0 | SYPRO orange fluorescence; percent of sucrose octasulfate shift, DMSO zero | activity (Tm shift, normalised), % at 9.99 µM | 1.5% of 340,000 active | AID 651658;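 active = mean Tm shift, scaled 0 neutral to 100 positive control, at about 1.3% or above, every replicate too, limit read from the data; inconclusive = no clear call, values can overlap the other calls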
Target sequence (Q9HCT0 whole entry, looked up): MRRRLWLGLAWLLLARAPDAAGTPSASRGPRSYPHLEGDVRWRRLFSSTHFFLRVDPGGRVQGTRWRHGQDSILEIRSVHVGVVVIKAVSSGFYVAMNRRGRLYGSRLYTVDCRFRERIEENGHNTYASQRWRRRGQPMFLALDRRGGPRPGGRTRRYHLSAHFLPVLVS
S100A4 inh HTS: blocks human S100A4 binding to myosin IIA peptide. inhibition, % at 10.7 µM. S100A4/TAMRA-MyoIIA peptide fluorescence polarization. P26447. 0.14% of 360,000 active;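 active = mean inhibition of at least 70% across replicates, with every replicate also reaching that level; inconclusive = mean inhibition reaches 70% but some replicates fall short; inactive = mean inhibition below 70%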
Target sequence (P26447 whole entry, looked up): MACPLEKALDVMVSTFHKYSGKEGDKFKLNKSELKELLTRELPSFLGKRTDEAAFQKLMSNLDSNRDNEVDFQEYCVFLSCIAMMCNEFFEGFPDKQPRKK
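Material: S100A4 monomer protein | Medium: HEPES pH 7.2 with CaCl2, KCl, NaCl, DTT, Triton | Reagent: Labelled myosin peptide probe, 5 nM | Doses: One dose per compound | Times: 5 min incubation before reading | Benchmarks: Neutral control DMSO, positive control TFP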
F508del corr: correctors of CFTR F508del function in bronchial epithelial cells; AID 720511; 0.36% of 350,000 active; activity (quench increase), % at 7.58 µM; CFBE cells, YFP halide quenching; stimulated with forskolin plus potentiator P3; % fluorescence drop versus neutral controls;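 active = mean added fluorescence quench of at least 8% versus neutral control, with both replicates also reaching 8%; inconclusive = only one of the mean or replicate conditions met; inactive = mean below 8% and not both replicates reaching 8%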;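 note: cells transiently co-express mutant CFTR-F508del with the halide-sensitive YFP; corrector assay measuring rescue of mutant channel to the surface after 24 h compound exposure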
HIV Env fusion: blocks HIV Env-driven cell-cell fusion | HeLa-JRFL Env/CEM21 cell fusion, luciferase | inhibition, % at 12.3 µM | 1.1% of 360,000 active;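 active = mean replicate inhibition score of at least 50 and every replicate individually at or above 50; inconclusive = only one of the two criteria met; inactive = mean below 50 and not all replicates reaching 50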;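 note: 0% = plate neutral controls and 100% = maraviroc near 300 nM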
E-selectin induc: induces E-selectin expression in human endothelial cells. 0.37% of 260,000 active. HUVEC E-selectin immunofluorescence imaging; normalized: neutral wells 0, TNF-alpha wells 100. P16581. activation, % at 7.58 µM;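 active = mean E-selectin-positive cell signal at least 10% of the positive control, reached in at least 60% of replicates, without over 20% cell loss; inconclusive = no rule given, readout overlaps actives, possibly toxicity-flagged; inactive = the rest, including those meeting only one limit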
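material = human umbilical vein endothelial cells (HUVEC), E-selectin induction | quantity = 3,000 cells/well | medium = EGM-2 growth medium on 0.1% gelatin-coated wells | technique = immunofluorescence imaging | read-out basis = % PE-positive cells | control set = TNF-alpha positive control, DMSO neutral control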
* hit, by the source's call; ? = inconclusive; . = no result given; ! = repeats disagree; [ ] = another dose, or the depositor's remark.

SMILES	FGF22 binding	S100A4 inh HTS	F508del corr	HIV Env fusion	E-selectin induc
Cc1ccc(-c2csc3nnc(SCC(=O)Nc4cccc(C)n4)n23)cc1	.	.	.	107*	.
CCN(CC)S(=O)(=O)c1cc(NC(=O)C(=O)c2c(-c3ccccc3)cc3ccccn23)ccc1C	.	.	.	77*	.
Cc1ccc(S(=O)(=O)N[C@H]2C=C[C@@H](CC(=O)NCCN3CCCCC3)O[C@@H]2CO)cc1	0	-2	2	6[16.7 µM]	0
CC(=O)C1=C(O)C(=O)N(Cc2cccnc2)C1c1ccc(C(C)C)cc1 (stereo not given)	43*	-11	7	7	1
C/C(=N\NC(=O)c1sccc1C)c1cccnc1	0	-6	-2	-9	0
O=C(CNC(=O)c1ccccc1)OCC(=O)N1N=C(c2ccc(Cl)cc2)CC1c1ccco1 (stereo not given)	43*	4	1	-3	0
Cc1ccc(S(=O)(=O)Nc2ccc3c(c2)C(=O)N([C@H](C)CO)C[C@H](C)[C@@H](CN(C)C)OCCCC[C@H](C)O3)cc1	.	.	0	0[16.7 µM]	1
Cc1ccc(N(CC(O)Cn2c3ccccc3c3ccccc32)S(C)(=O)=O)cc1 (stereo not given)	0	-16	5	.	.
O=C(C[C@H]1CC[C@@H](NS(=O)(=O)c2ccccc2)[C@@H](CO)O1)N1CCC(Cc2ccccc2)CC1	0	-3	-1	.	0
O=C(N[C@H]1CC[C@H](CCNS(=O)(=O)c2ccc(Cl)cc2)O[C@H]1CO)c1cccnc1	0	-1	-1	-7[16.7 µM]	0
Cc1nn(CC(=O)c2cccc(Cl)c2)c(C)c1[N+](=O)[O-]	43*	0	-3	0	3
CN1C(=O)c2cc(NC(=O)Nc3ccc(Cl)cc3)ccc2OC[C@@H]2O[C@@H](CC(=O)O)CC[C@H]21	.	-21	-2	21[16.7 µM]	0
O=C(c1ccccc1O)N1N=C(C(F)(F)F)CC1(O)c1ccc([N+](=O)[O-])cc1 (stereo not given)	0	-2	-7	59*	0
COc1cccc(NC(=O)N[C@@H]2CC[C@@H](CC(=O)N3CCN(C)CC3)O[C@H]2CO)c1	0	-3	1	-9[16.7 µM]	0
Cc1ccc(Cc2c(-c3ccc(C)cc3)nc3c(C)cc(Br)cn23)cc1	0	-14	11*	.	0
CCC(=O)N(C)C[C@@H]1Oc2ncc(-c3ccccc3F)cc2C(=O)N([C@H](C)CO)C[C@@H]1C	0	-3	0	-10[16.7 µM]	0
C=CC[C@@H](CC(=O)N(CCO)Cc1ccccc1)C(=O)N[C@@H](COC(=O)[C@@H](CC=C)Cc1ccc(F)cc1)Cc1ccccc1	0	-1	-2	95*	0
CCOc1ncccc1C(=O)Nc1nnc(C)s1	0	-2	4	-11	0
CC(c1ccccc1C(O)c1ccccc1)N(C)C (stereo not given)	1	3	0	.	.
CCC(=O)N[C@H]1CC[C@@H](CCn2cc(-c3cccc(OC)c3)nn2)O[C@H]1CO	0	18	0	6[16.7 µM]	2
O=C(NC(c1ccc(F)cc1)c1ccc2ccccc2n1)C1CCN(Cc2cccc(C(F)(F)F)c2)CC1 (stereo not given)	0	-3	-3	75*	0
COC(=O)c1ccc(NC(=O)C2CCN(S(C)(=O)=O)CC2)cc1	.	.	.	-85	.
O=C(C[C@@H]1CC[C@@H]2[C@H](COC[C@@H](O)CN2S(=O)(=O)c2ccccc2)O1)NCCN1CCCC1	.	-1	1	.	0
CN1CCN(C(=O)C[C@@H]2C[C@H]3c4cc(NC(=O)CC5CC5)ccc4O[C@H]3[C@@H](CO)O2)CC1	0	-14	3	.	0
C[C@H](CO)N1C[C@H](C)[C@H](CN(C)Cc2ccc3c(c2)OCO3)Oc2ccc(NC(=O)Cn3cnnn3)cc2C1=O	0	-12	-1	.	39*
SMILES	FGF22 binding	S100A4 inh HTS	F508del corr	HIV Env fusion	E-selectin induc
CC(NC(=O)Cn1cccc1C(=O)c1ccccc1)c1ccc2c(c1)OCCO2 (stereo not given)	43*	0	2	3	2
Cc1nc2sc(C(=O)OCC(=O)N3c4ccccc4CC3C)c(C)c2c(=O)[nH]1 (stereo not given)	43*	-1	4	11	0
COC(=O)[C@@]12C[C@@H](CC(=O)NCc3ccc(OC)c(OC)c3)C(=O)N(CCc3ccc(OC)c(OC)c3)C1=CCC(C)(C)C2	0	1	3	67*	1
COc1ccc(S(=O)(=O)N(C)C[C@@H]2OCCCC[C@@H](C)Oc3ccc(NC(=O)Nc4ccc(C(F)(F)F)cc4)cc3C(=O)N([C@H](C)CO)C[C@@H]2C)cc1	0	99*	2	7[16.7 µM]	0
COc1ccc(Cc2c(-c3ccco3)nc3ccc(Br)cn23)c(C)c1	0	-13	-2	-12	2
CCOc1ccc(CN2CCN(Cc3ccsc3)C(CCO)C2)cc1CO (stereo not given)	0	5	.	-9	.
CCCc1cc(=O)oc2cc(C)cc(OCC(=O)N[C@@H](CSCc3ccccc3)C(=O)O)c12	7.2*	-5	-3	.	.
COC(=O)Cc1[nH]nc2c1C1(C(=O)N(Cc3ccccc3)c3ccccc31)C(C#N)=C(N)O2 (stereo not given)	.	.	.	-26	.
COc1ccc(N2C(=O)N3[C@H](c4cccc(C)c4)[C@@H]4C(=O)N(Cc5ccccc5)C(=O)[C@@H]4[C@]3(Cc3ccccc3)C2=O)cc1	0	0	0	86*	0
CN(C(=O)COC(=O)c1n[nH]c2ccccc12)c1ccccc1	0	-4	-1	-3	.
COc1ccc(CN(C)C[C@@H]2Oc3ccc(NS(=O)(=O)c4ccccc4)cc3CC(=O)N([C@H](C)CO)C[C@H]2C)cc1	0	134*	1	15[16.7 µM]	-1
COc1ccc(NC(C)=O)cc1NC(=O)C1CCCN1C(=O)c1cccs1 (stereo not given)	0	-5	-9	64*	.
C[C@H](CO)N1C[C@H](C)[C@@H](CN(C)Cc2ccc(Oc3ccccc3)cc2)OCc2ccccc2-c2c(n(C)c3ccccc23)C1=O	.	5	0	.	0
CC(/C=N\N1CCN(Cc2ccc(C)cc2)CC1)=C\c1ccccc1	44*	-1	-2	29	.
